Measured values: paper PMC12783166 (Clinical Pharmacokinetics, 2025)

How the values were obtained:
[1] = Individual predicted steady-state exposures; format: in vivo, human; conditions: for AUC / Cmax: human, plasma, oral
Procedure, shortened: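 Steady-state AUC24, Ctrough, Cmax and Cavg were derived from each individual's Bayesian post hoc estimates from the final three-compartment population PK model, with sequential zero-/first-order lagged absorption. Values are summarised per […] as mean (SD) and median (5th–95th percentile).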

[2] = tested on: calcitonin gene-related peptide receptor; conditions: plasma concentration threshold; cited from earlier work
[3] = tested on: OAT1; conditions: cited from earlier work
[4] = Phase 2 population PK model; format: in vivo, human; conditions: Phase 2 Model
[5] = cited from earlier work
[6] = tested on: BCRP; conditions: cited from earlier work
[7] = tested on: P-gp; conditions: cited from earlier work
[8] = tested on: cytochrome P450 3A4 (CYP3A4); conditions: cited from earlier work
[9] = tested on: OATP1B3; conditions: cited from earlier work
[10] = oral administration of a 60-mg dose

**Q.** For `C[C@@H]1[C@H](c2c(F)ccc(F)c2F)C[C@H](NC(=O)c2cnc3c(c2)C[C@@]2(C3)C(=O)Nc3ncccc32)C(=O)N1CC(F)(F)F` [atogepant, Atogepant], which “Cavg, Median (5th to 95th percentile)” value ([1]; PROGRESS CM, 60 mg QD) is on record?
**A.** 120 (21.9–908) ng/mL

**Q.** What about the “Ctrough, Mean (SD)” value ([1]; PROGRESS CM, 60 mg QD) of the same molecule?
**A.** 18.8 (24) ng/mL

**Q.** And the “Ctrough, Median (5th to 95th percentile)” value ([1]; PROGRESS CM, 60 mg QD)?
**A.** 14.4 (2.23–287) ng/mL

**Q.** And the “Time above ½EC90 (4.2 ng/mL or 7 nM), Mean (SD)” value ([1]; PROGRESS CM, 60 mg QD)?
**A.** 23.9 (0.88) hr

**Q.** And the “Time above ½EC90 (4.2 ng/mL or 7 nM), Median (5th to 95th percentile)” value ([1]; PROGRESS CM, 60 mg QD)?
**A.** 24.0 (15.5–24.0) hr

**Q.** What about the AUC ([1]; 10 mg, AUC24, Mean (SD), ADVANCE EM, 10 mg QD) of the same molecule?
**A.** 0.525 µg·h/mL

**Q.** What about the AUC ([1]; 10 mg, AUC24, Mean (SD), CGP-MD-01 EM, 10 mg QD) of the same molecule?
**A.** 0.461 µg·h/mL

**Q.** And the AUC ([1]; 10 mg, AUC24, Median (5th to 95th percentile), ADVANCE EM, 10 mg QD)?
**A.** 0.464 µg·h/mL

**Q.** What about the AUC ([1]; 10 mg, AUC24, Median (5th to 95th percentile), CGP-MD-01 EM, 10 mg QD) of the same molecule?
**A.** 0.464 µg·h/mL

**Q.** What about the Cmax ([1]; 10 mg, Mean (SD), ADVANCE EM, 10 mg QD) of the same molecule?
**A.** 0.0817 µg/mL

**Q.** What about the Cmax ([1]; 10 mg, Mean (SD), CGP-MD-01 EM, 10 mg QD) of the same molecule?
**A.** 0.0745 µg/mL

**Q.** And the Cmax ([1]; 10 mg, Median (5th to 95th percentile), ADVANCE EM, 10 mg QD)?
**A.** 0.0733 µg/mL

**Q.** What about the Cmax ([1]; 10 mg, Median (5th to 95th percentile), CGP-MD-01 EM, 10 mg QD) of the same molecule?
**A.** 0.0739 µg/mL

**Q.** And the AUC ([1]; 30 mg, AUC24, Mean (SD), ADVANCE EM, 30 mg QD)?
**A.** 1.83 µg·h/mL

**Q.** And the AUC ([1]; 30 mg, AUC24, Mean (SD), CGP-MD-01 EM, 30 mg BID)?
**A.** 3.9 µg·h/mL

**Q.** And the AUC ([1]; 30 mg, AUC24, Mean (SD), CGP-MD-01 EM, 30 mg QD)?
**A.** 1.71 µg·h/mL

**Q.** What about the AUC ([1]; 30 mg, AUC24, Median (5th to 95th percentile), ADVANCE EM, 30 mg QD) of the same molecule?
**A.** 1.56 µg·h/mL

**Q.** And the AUC ([1]; 30 mg, AUC24, Median (5th to 95th percentile), CGP-MD-01 EM, 30 mg BID)?
**A.** 3.18 µg·h/mL

**Q.** And the AUC ([1]; 30 mg, AUC24, Median (5th to 95th percentile), CGP-MD-01 EM, 30 mg QD)?
**A.** 1.59 µg·h/mL

**Q.** What about the AUC ([1]; 30 mg, AUC24, Median (5th to 95th percentile), PROGRESS CM, 30 mg BID) of the same molecule?
**A.** 3.23 µg·h/mL

**Q.** And the Cmax ([1]; 30 mg, Mean (SD), ADVANCE EM, 30 mg QD)?
**A.** 0.271 µg/mL

**Q.** And the Cmax ([1]; 30 mg, Mean (SD), CGP-MD-01 EM, 30 mg BID)?
**A.** 0.327 µg/mL

**Q.** And the Cmax ([1]; 30 mg, Mean (SD), CGP-MD-01 EM, 30 mg QD)?
**A.** 0.26 µg/mL

**Q.** What about the Cmax ([1]; 30 mg, Median (5th to 95th percentile), ADVANCE EM, 30 mg QD) of the same molecule?
**A.** 0.244 µg/mL

**Q.** And the Cmax ([1]; 30 mg, Median (5th to 95th percentile), CGP-MD-01 EM, 30 mg BID)?
**A.** 0.284 µg/mL

**Q.** What about the Cmax ([1]; 30 mg, Median (5th to 95th percentile), CGP-MD-01 EM, 30 mg QD) of the same molecule?
**A.** 0.247 µg/mL

**Q.** What about the Cmax ([1]; 30 mg, Median (5th to 95th percentile), PROGRESS CM, 30 mg BID) of the same molecule?
**A.** 0.296 µg/mL

**Q.** And the AUC ([1]; 60 mg, AUC24, Mean (SD), ADVANCE EM, 60 mg QD)?
**A.** 3.74 µg·h/mL

**Q.** What about the AUC ([1]; 60 mg, AUC24, Mean (SD), CGP-MD-01 EM, 60 mg BID) of the same molecule?
**A.** 7.94 µg·h/mL

**Q.** And the AUC ([1]; 60 mg, AUC24, Mean (SD), CGP-MD-01 EM, 60 mg QD)?
**A.** 3.64 µg·h/mL

**Q.** What about the AUC ([1]; 60 mg, AUC24, Mean (SD), ELEVATE EM, 60 mg QD) of the same molecule?
**A.** 3.53 µg·h/mL

**Q.** What about the AUC ([1]; 60 mg, AUC24, Median (5th to 95th percentile), ADVANCE EM, 60 mg QD) of the same molecule?
**A.** 3.22 µg·h/mL

**Q.** What about the AUC ([1]; 60 mg, AUC24, Median (5th to 95th percentile), CGP-MD-01 EM, 60 mg BID) of the same molecule?
**A.** 6.9 µg·h/mL

**Q.** And the AUC ([1]; 60 mg, AUC24, Median (5th to 95th percentile), CGP-MD-01 EM, 60 mg QD)?
**A.** 3.45 µg·h/mL

**Q.** And the AUC ([1]; 60 mg, AUC24, Median (5th to 95th percentile), ELEVATE EM, 60 mg QD)?
**A.** 3.31 µg·h/mL

**Q.** And the AUC ([1]; 60 mg, AUC24, Median (5th to 95th percentile), PROGRESS CM, 60 mg QD)?
**A.** 2.9 µg·h/mL

**Q.** And the Cmax ([1]; 60 mg, Mean (SD), ADVANCE EM, 60 mg QD)?
**A.** 0.561 µg/mL

**Q.** What about the Cmax ([1]; 60 mg, Mean (SD), CGP-MD-01 EM, 60 mg BID) of the same molecule?
**A.** 0.634 µg/mL

**Q.** And the Cmax ([1]; 60 mg, Mean (SD), CGP-MD-01 EM, 60 mg QD)?
**A.** 0.545 µg/mL

**Q.** What about the Cmax ([1]; 60 mg, Median (5th to 95th percentile), ADVANCE EM, 60 mg QD) of the same molecule?
**A.** 0.504 µg/mL

**Q.** What about the Cmax ([1]; 60 mg, Median (5th to 95th percentile), PROGRESS CM, 60 mg QD) of the same molecule?
**A.** 0.504 µg/mL

**Q.** What about the “EC90 (effective concentration that results in 90% inhibition of the CGRP receptor)” value [2] of the same molecule?
**A.** 8.4 ng/mL

**Q.** What about the Transporter substrate status [3] of the same molecule?
**A.** substrate

**Q.** What about the Blood-plasma ratio [4] of the same molecule?
**A.** 0.567

**Q.** What about the “Lag time [ALAG (h)]” value [4] of the same molecule?
**A.** 0.298 h

**Q.** And the “Effect of solution on ALAG” value ([4]; fractional covariate effect)?
**A.** −0.191

**Q.** And the “Effect of solution on Frel” value ([4]; fractional covariate effect)?
**A.** −0.547

**Q.** What about the “Apparent clearance healthy participants [CL/F (L/h)]” value ([4]; healthy participants) of the same molecule?
**A.** 18.2 L/h

**Q.** What about the “Absorption rate constant [ka (/h)]” value ([4]; healthy participants and EM patients) of the same molecule?
**A.** 1.31 h⁻¹

**Q.** And the “Apparent clearance patients [CL/F (L/h)]” value ([4]; patients)?
**A.** 18.2 L/h

**Q.** And the “Exponential effect of dose on Frel” value ([4]; power exponent)?
**A.** 0.163

**Q.** What about the “Exponential effect of dose on ka” value ([4]; power exponent) of the same molecule?
**A.** −0.252

**Q.** What about the σprop ([4]; proportional residual error) of the same molecule?
**A.** 0.339

**Q.** What about the “σprop (study CGP-MD-01)” value ([4]; proportional residual error) of the same molecule?
**A.** 0.572

**Q.** And the “σprop (study CGP-PK-02)” value ([4]; proportional residual error)?
**A.** 0.252

**Q.** And the “ω^2CL/F” value ([4]; variance of IIV)?
**A.** 0.0724

**Q.** And the “ω^2Q/F” value ([4]; variance of IIV)?
**A.** 0.550

**Q.** What about the “ω^2ka” value ([4]; variance of IIV) of the same molecule?
**A.** 0.683

**Q.** And the “ω^2IOVFrel” value ([4]; variance of IOV)?
**A.** 0.228

**Q.** What about the “Area under the concentration–time curve (AUC)” value ([5]; 60-mg dose) of the same molecule?
**A.** ~ 3470 ng h/mL

**Q.** And the “Dose proportionality of PK” value [5]?
**A.** dose-proportional up to a 300-mg single dose and multiple doses of 170 mg/day

**Q.** What about the Food effect [5] of the same molecule?
**A.** no clinically significant food effect

**Q.** What about the “Half-life (t1/2)” value [5] of the same molecule?
**A.** ~ 11 h

**Q.** And the Accumulation ([5]; multiple doses)?
**A.** no accumulation

**Q.** What about the “Maximum plasma concentration (Cmax)” value [5, 10] of the same molecule?
**A.** ~ 740 ng/mL

**Q.** And the “Time to achieve a pharmacologically effective concentration” value [5, 10]?
**A.** ≤ 30 min

**Q.** And the Transporter substrate status [6]?
**A.** substrate

**Q.** What about the Transporter substrate status [7] of the same molecule?
**A.** substrate

**Q.** What about the Metabolizing enzyme [8] of the same molecule?
**A.** primarily metabolized by cytochrome P450 3A4 (CYP3A4)

**Q.** What about the Transporter substrate status [9] of the same molecule?
**A.** substrate
